Experimental data published in ChEMBL document CHEMBL2417509, “Synthesis and biological evaluation of prodigiosene conjugates of porphyrin, estrone and 4-hydroxytamoxifen” (2013).

Key:
Assay type in all cases: functional
NCI-H460 = experiment: Cytotoxicity against human NCI-H460 cells after 2 days by sulforhodamine B assay; conditions: NCI-H460, 48 h
How it was run: (§1)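 NCI60 multi-dose screen, 59 human tumour lines available. Cells exposed to compound across a 5-log mol/L concentration range for 2 days, then fixed and stained with sulphorhodamine B, optical density read. Growth inhibition calculated against time-zero control and untreated cells. GI50 derived from the dose series, average of two replicates.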

MCF7 = experiment: Cytotoxicity against human MCF7 cells after 2 days by sulforhodamine B assay; conditions: MCF7, 48 h; how it was run: as §1
MDA-MB-468 = experiment: Cytotoxicity against human MDA-MB-468 cells after 2 days by sulforhodamine B assay; conditions: MDA-MB-468, 48 h; how it was run: as §1
RXF 393 = experiment: Cytotoxicity against human RXF393 cells after 2 days by sulforhodamine B assay; conditions: RXF 393, 48 h; how it was run: as §1
HL-60(TB) = experiment: Cytotoxicity against human HL-60(TB) cells after 2 days by sulforhodamine B assay; conditions: HL-60, 48 h
How it was run: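 NCI60 multi-dose screen: cells exposed to compound over a 5-log mol/L concentration range for 2 days, then fixed and stained with sulphorhodamine B and optical density read. Growth inhibition calculated relative to time-zero control and untreated cells; GI50 reported as average of two replicates.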

K562 = experiment: Cytotoxicity against human K562 cells after 2 days by sulforhodamine B assay; conditions: K562, 48 h; how it was run: as §1
OVCAR-5 = experiment: Cytotoxicity against human OVCAR5 cells after 2 days by sulforhodamine B assay; conditions: OVCAR-5, 48 h; how it was run: as §1
NCI-H226 = experiment: Cytotoxicity against human NCI-H226 cells after 2 days by sulforhodamine B assay; conditions: NCI-H226, 48 h; how it was run: as §1
[1] = Cytotoxicity against human Hs578T cells after 2 days by sulforhodamine B assay; conditions: Hs-578T, 48 h; how it was run: as §1
HCC 2998 = experiment: Cytotoxicity against human HCC2998 cells after 2 days by sulforhodamine B assay; conditions: HCC 2998, 48 h; how it was run: as §1
SF-539 = experiment: Cytotoxicity against human SF539 cells after 2 days by sulforhodamine B assay; conditions: SF-539, 48 h; how it was run: as §1
MOLT-4 = experiment: Cytotoxicity against human MOLT4 cells after 2 days by sulforhodamine B assay; conditions: MOLT-4, 48 h; how it was run: as §1
BT-549 = experiment: Cytotoxicity against human BT549 cells after 2 days by sulforhodamine B assay; conditions: BT-549, 48 h; how it was run: as §1
SK-MEL-2 = experiment: Cytotoxicity against human SK-MEL-2 cells after 2 days by sulforhodamine B assay; conditions: SK-MEL-2, 48 h; how it was run: as §1
MDA-MB-435 = experiment: Cytotoxicity against human MDA-MB-435 cells after 2 days by sulforhodamine B assay; conditions: MDA-MB-435, 48 h; how it was run: as §1
DU-145 = experiment: Cytotoxicity against human DU145 cells after 2 days by sulforhodamine B assay; conditions: DU-145, 48 h; how it was run: as §1
HCT-15 = experiment: Cytotoxicity against human HCT15 cells after 2 days by sulforhodamine B assay; conditions: HCT-15, 48 h; how it was run: as §1
Malme-3M = experiment: Cytotoxicity against human MALME-3M cells after 2 days by sulforhodamine B assay; conditions: 48 h; how it was run: as §1
RPMI-8226 = experiment: Cytotoxicity against human RPMI8226 cells after 2 days by sulforhodamine B assay; conditions: RPMI-8226, 48 h; how it was run: as §1
HCT-116 = experiment: Cytotoxicity against human HCT116 cells after 2 days by sulforhodamine B assay; conditions: HCT-116, 48 h; how it was run: as §1
SF-268 = experiment: Cytotoxicity against human SF268 cells after 2 days by sulforhodamine B assay; conditions: SF-268, 48 h; how it was run: as §1
NCI-H322M = experiment: Cytotoxicity against human NCI-H322M cells after 2 days by sulforhodamine B assay; conditions: 48 h; how it was run: as §1
MDA-MB-231 = experiment: Cytotoxicity against human MDA-MB-231 cells after 2 days by sulforhodamine B assay; conditions: MDA-MB-231, 48 h; how it was run: as §1
CCRF-CEM = experiment: Cytotoxicity against human CCRF-CEM cells after 2 days by sulforhodamine B assay; conditions: 48 h; how it was run: as §1
HOP-92 = experiment: Cytotoxicity against human HOP92 cells after 2 days by sulforhodamine B assay; conditions: HOP-92, 48 h; how it was run: as §1
A549 = experiment: Cytotoxicity against human A549/ATCC cells after 2 days by sulforhodamine B assay; conditions: A549, 48 h; how it was run: as §1
PC-3 = experiment: Cytotoxicity against human PC3 cells after 2 days by sulforhodamine B assay; conditions: PC-3, 48 h; how it was run: as §1
NCI-H23 = experiment: Cytotoxicity against human NCI-H23 cells after 2 days by sulforhodamine B assay; conditions: NCI-H23, 48 h; how it was run: as §1
[2] = read-out: LC50 (the source's name)

Work on CCC(=C(c1ccc(OCCN(C)C)cc1)c1ccc(OC(=O)CCCCC(=O)C2=C(C)/C(=C/c3[nH]c(-c4ccc[nH]4)cc3OC)N=C2C)cc1)c1ccccc1 yielded a GI50 (NCI-H460) of 3.98 µM, an LC50 (NCI-H460) of 53.7 µM and a TGI (NCI-H460) of 15.5 µM. For the same compound, the GI50 (MCF7) was 0.05 µM, the LC50 (concentration giving 50% net cell kill) (MCF7) was 4.68 µM and the TGI (MCF7) was 1.2 µM. The GI50 (MDA-MB-468) was 2.45 µM, the LC50 (MDA-MB-468) was 41.7 µM and the TGI (MDA-MB-468) was 14.8 µM. For the same compound, the GI50 (RXF 393) was 3.89 µM, the LC50 (concentration killing 50% of cells) (RXF 393) was 44.7 µM and the TGI (RXF 393) was 17.8 µM. The GI50 (HL-60(TB)) was 18.2 µM, the TGI (HL-60(TB)) was 41.7 µM and the CC50 (HL-60(TB); [2]) was 97.7 µM. For the same compound, the GI50 (K562) was 3.16 µM, the LC50 (concentration killing 50% of cells) (K562) was 72.4 µM and the TGI (K562) was 12.6 µM. For the same compound, the GI50 (OVCAR-5) was 10.5 µM, the LC50 (OVCAR-5) was 47.9 µM and the TGI (OVCAR-5) was 22.4 µM. It also gave a GI50 (NCI-H226) of 14.1 µM, an LC50 (NCI-H226) of 83.2 µM and a TGI (NCI-H226) of 34.7 µM. For the same compound, the GI50 [1] was 5.01 µM, the TGI [1] was 47.9 µM and the CC50 [1, 2] was over 100 µM. It also gave a GI50 (HCC 2998) of 13.2 µM, an LC50 (50% lethal concentration) (HCC 2998) of 53.7 µM and a TGI (HCC 2998) of 26.9 µM. For the same compound, the GI50 (SF-539) was 12.9 µM, the LC50 (SF-539) was 58.9 µM and the TGI (SF-539) was 27.5 µM. It also gave a GI50 (MOLT-4) of 1.74 µM, a TGI (MOLT-4) of 25.1 µM and a CC50 (MOLT-4; [2]) of over 100 µM. It also gave a GI50 (BT-549) of 3.55 µM, an LC50 (concentration killing 50% of cells present at time zero) (BT-549) of 41.7 µM and a TGI (BT-549) of 17 µM. The GI50 (SK-MEL-2) was 16.6 µM, the LC50 (SK-MEL-2) was 67.6 µM and the TGI (SK-MEL-2) was 33.1 µM. For the same compound, the GI50 (MDA-MB-435) was 6.92 µM, the TGI (MDA-MB-435) was 45.7 µM and the CC50 (MDA-MB-435; [2]) was over 100 µM. The GI50 (DU-145) was 7.76 µM, the LC50 (concentration killing 50% of starting cells) (DU-145) was 50.1 µM and the TGI (DU-145) was 20.9 µM. It also gave a GI50 (HCT-15) of 4.47 µM, an LC50 (HCT-15) of over 100 µM and a TGI (HCT-15) of 28.8 µM. The GI50 (Malme-3M) was 9.33 µM, the LC50 (Malme-3M) was over 100 µM and the TGI (Malme-3M) was 34.7 µM. For the same compound, the GI50 (RPMI-8226) was 3.16 µM, the LC50 (concentration killing 50% of cells present at time zero) (RPMI-8226) was over 100 µM and the TGI (RPMI-8226) was 19 µM. It also gave a GI50 (HCT-116) of 3.55 µM, an LC50 (concentration killing 50% of cells vs time zero) (HCT-116) of 37.1 µM and a TGI (HCT-116) of 13.8 µM. For the same compound, the GI50 (SF-268) was 7.76 µM, the LC50 (concentration killing 50% of cells) (SF-268) was over 100 µM and the TGI (SF-268) was 30.2 µM. The GI50 (NCI-H322M) was 13.5 µM, the LC50 (concentration killing 50% of cells) (NCI-H322M) was 69.2 µM and the TGI (NCI-H322M) was 30.9 µM. For the same compound, the GI50 (MDA-MB-231) was 2 µM, the LC50 (MDA-MB-231) was 33.9 µM and the TGI (MDA-MB-231) was 11.5 µM. It also gave a GI50 (CCRF-CEM) of 0.32 µM, a TGI (CCRF-CEM) of over 100 µM and a CC50 (CCRF-CEM; [2]) of over 100 µM. It also gave a GI50 (HOP-92) of 1.12 µM, a TGI (HOP-92) of 6.31 µM and a CC50 (HOP-92; [2]) of 47.9 µM. The GI50 (A549) was 3.89 µM, the LC50 (concentration giving 50% net cell kill) (A549) was 50.1 µM and the TGI (A549) was 15.8 µM. The GI50 (PC-3) was 4.57 µM, the LC50 (concentration killing 50% of cells) (PC-3) was 58.9 µM and the TGI (PC-3) was 20.4 µM. The GI50 (NCI-H23) was 12.6 µM, the LC50 (concentration killing 50% of cells) (NCI-H23) was 69.2 µM and the TGI (NCI-H23) was 29.5 µM.
